# Screening results deposited in PubChem by several laboratories.
# Rows were chosen to be rich in hits. Some 3% of all compounds tested hit in one or more screens of this group.
# GC-B act = GC-B (human) receptor activation; P20594; activation, % at 10 µM; 370,000 compounds, 0.11% hits; HEK293-GC-B cells, CNP EC30, cGMP TR-FRET; 0% at EC30 CNP, 100% saturating CNP; AID 1920062;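 active means activation at 10 µM reaching about 35% in either raw or pattern-adjusted values, limit read from the data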
# Lipid droplet = modulators of hepatic lipid droplet formation; AID 1656; inhibition, % at 6.5 µM; AML12 mouse hepatocytes, oleate lipid droplets, BODIPY imaging; 240,000 compounds, 0.4% hits;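 active means lipid droplet intensity inhibited by at least 50%, with more than 500 cells counted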
#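 Assay system: AML12 mouse liver cells | Compound: 6.5 µM single-point dosing | Schedule: Overnight exposure | Technique: Fluorescence imaging, 20x objective, two fields per well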
# NPR1 activator = GC-A (human) enzyme activation; P16066; HEK293 GC-A cells, cGMP TR-FRET, EC30 ANP; 0% at EC30 ANP, 100% saturating ANP; activation, % at 10 µM; 370,000 compounds, 0.14% hits; in the data active means activation above about 40%
# Target sequence (P16066 whole entry, looked up): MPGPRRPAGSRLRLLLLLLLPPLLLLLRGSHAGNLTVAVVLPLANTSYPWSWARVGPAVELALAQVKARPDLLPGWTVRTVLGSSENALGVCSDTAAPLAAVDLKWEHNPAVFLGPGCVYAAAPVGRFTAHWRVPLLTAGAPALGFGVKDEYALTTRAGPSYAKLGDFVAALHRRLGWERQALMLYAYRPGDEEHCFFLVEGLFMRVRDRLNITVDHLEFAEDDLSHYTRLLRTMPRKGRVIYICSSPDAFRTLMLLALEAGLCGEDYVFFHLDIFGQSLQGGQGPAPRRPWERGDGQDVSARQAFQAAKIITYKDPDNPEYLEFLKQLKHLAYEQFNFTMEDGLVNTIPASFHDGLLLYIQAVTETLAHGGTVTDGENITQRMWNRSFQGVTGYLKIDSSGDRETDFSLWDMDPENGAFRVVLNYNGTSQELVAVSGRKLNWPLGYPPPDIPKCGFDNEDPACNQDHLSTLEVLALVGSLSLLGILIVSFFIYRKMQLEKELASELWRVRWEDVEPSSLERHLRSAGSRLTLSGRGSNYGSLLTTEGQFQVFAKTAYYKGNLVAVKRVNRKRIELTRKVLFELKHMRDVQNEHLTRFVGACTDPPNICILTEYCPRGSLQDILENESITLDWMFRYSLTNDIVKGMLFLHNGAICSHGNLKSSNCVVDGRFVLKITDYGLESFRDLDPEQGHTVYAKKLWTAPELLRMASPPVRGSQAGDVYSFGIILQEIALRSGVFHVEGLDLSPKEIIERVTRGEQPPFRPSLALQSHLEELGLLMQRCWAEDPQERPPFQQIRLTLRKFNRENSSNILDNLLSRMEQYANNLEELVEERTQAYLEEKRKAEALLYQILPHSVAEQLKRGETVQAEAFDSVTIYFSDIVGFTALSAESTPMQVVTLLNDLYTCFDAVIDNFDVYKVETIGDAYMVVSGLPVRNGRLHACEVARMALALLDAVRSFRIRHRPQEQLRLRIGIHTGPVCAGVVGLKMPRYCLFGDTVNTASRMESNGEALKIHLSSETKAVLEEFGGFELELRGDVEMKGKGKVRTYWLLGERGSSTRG
# GASC-1 inh = blocks human GASC-1 demethylase activity | Q9H3R0 | GST-JMJD2C(1-420) H3K9me3 demethylation, DELFIA europium | inhibition, % at 2.35 µM | 330,000 compounds, 0.069% hits | AID 2099;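 active means more than half of a compound's replicate wells show inhibition beyond 50%, single wells judged on their own value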;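 further: signal counts dimethyl H3K9 product captured on neutravidin plate; 0% = median of DMSO wells and 100% = 0.3 times that DMSO median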
# GRIN3A LBD mod = modulates the human NR3A ligand-binding domain. AID 1259313. NR3A LBD differential scanning fluorimetry, Tm shift; 0% = protein alone, 100% = glycine-bound protein. Tm shift relative to glycine control, % at 25 µM. 340,000 compounds, 2.5% hits;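 active means melting temperature shift of at least 10% of the positive control shift, at one fixed dose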
# aDG glyco up = increases alpha dystroglycan glycosylation | Pro5-aDG cells, alpha-DG glycosylation AlphaScreen (IIH6); 0% Pro5, 100% B10-LARGE cell signal | activation, % at 10 µM | 360,000 compounds, 0.22% hits | AID 624168;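 active means activation of at least 8% versus controls, or a plate z-score of at least 8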;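 further: Pro5 are CHO cells carrying HIG-tagged alpha-DG that lacks glycosylation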
# The depositor's hits bear a star; . = no result given.
SMILES,GC-B act,Lipid droplet,NPR1 activator,GASC-1 inh,GRIN3A LBD mod,aDG glyco up
O=C(COC(=O)C12CC3CC(CC(O)(C3)C1)C2)Nc1ccc(Br)cc1F,-1,.,1,9,0,0
Cc1onc(-c2ccccc2)c1C(=O)NC(=S)Nc1sc2c(c1C#N)CCCC2,-3,-10,-4,1,11*,0
O=[N+]([O-])c1ccccc1N/N=C/c1c[nH]c2ccccc12,-19,.,-15,-1,16*,-1
Nc1nnc(CC(=O)N/N=C/c2cc([N+](=O)[O-])cc(Br)c2O)s1,0,1,4,10,18*,0
O=C(NCc1ccccc1)c1ccco1,-9,-8,0,2,0,-1
COc1ccccc1CNC(=O)NCCCN1CCN(c2ccc(F)cc2)CC1,-7,.,3,.,.,.
C#CCN(C[C@@H]1[C@@H](OC(=O)Nc2c(C)noc2C)[C@@H](OC(=O)Nc2c(C)noc2C)Cn2c(=O)n(CCCCCC)c(=O)n21)S(=O)(=O)c1ccc(C)cc1,2,.,0,.,.,0
CC(=O)c1c(C)oc2c1C(=O)c1ccccc1C2=O,-7,2,-2,-5,7,9.8*
Cc1cccc(N2CCN(CC(=O)Nc3ccccc3[N+](=O)[O-])CC2)c1C,0,.,1,-1,15*,0
CC(C)Cc1csc(NC(=O)c2ccccc2Cl)c1C(=O)O,1,-2,-2,7,12*,0
Cc1cc(Nc2ccccc2)n(C(=O)c2ccccc2)n1,-1,-9,-2,-8,18*,0
CCCCNC(=O)C1CCCN1C(=O)Nc1cc(C)cc(C)c1 (stereo not drawn),1,.,2,.,.,.
COc1ccc(-c2nc3ccc([N+](=O)[O-])cc3[nH]2)cc1,24,17,21,1,29*,0
O=C(CN1C(=O)C(=O)N(CCC2=CCCCC2)C1=O)c1c[nH]c2ccccc12,-4,.,-1,8,30*,0
CCC(C)CNC(=O)c1oc(=O)c2ccccc2c1-c1ccc(C)cc1 (stereo not drawn),-12,.,-16,.,.,.
Cc1ccc2[nH]c(O)c(N=NC(=O)CCc3ccccc3)c2c1Br,-3,6,-1,5,17*,1
COc1ccc(CC(=O)Nc2sc3c(c2C#N)CC(C)(C)NC3(C)C)cc1OC,37*,2,31,-4,-2,0
CCn1cc(CN2CCC(C(=O)Nc3cccc(-c4cccc(F)c4)c3)CC2)cn1,3,1,-1,12,-1,1
NS(=O)(=O)c1ccc(NC(=O)/C=C/c2cn(-c3ccccc3)nc2-c2cccc(Cl)c2)cc1,-6,-9,-7,1,31*,0
NC(=O)N/N=C/c1cn(-c2ccccc2)nc1-c1ccccc1,-9,-34,-14,70,-13,0
CCOc1ccccc1OCCCCOc1ccccc1F,1,-19,-1,4,25*,0
COc1ccccc1COC(=O)c1cccc(S(=O)(=O)N2CCCC2)c1,6,.,-1,.,0,0
COCCn1c(SCC(=O)Nc2cc(C)on2)nc2ccccc2c1=O,4,.,1,4,0,0
Cc1ccc2nc(-c3ccc(NC(=S)NCCC(C)C)cc3)sc2c1,1,.,2,6,24*,0
CN(C)S(=O)(=O)n1cc(/C=C(\NC(=O)c2ccccc2Cl)C(=O)N2CCOCC2)c2ccccc21,-1,-3,3,3,3,1
SMILES,GC-B act,Lipid droplet,NPR1 activator,GASC-1 inh,GRIN3A LBD mod,aDG glyco up
CCCc1c(C(=O)N/N=C/c2ccc(-c3ccccc3)cc2)nnn1-c1nonc1N,9,.,4,.,.,0
CCOc1ccc(NC(=S)Nc2cc(-c3ccccc3)[nH]n2)cc1,3,.,4,2,14*,0
Cc1occc1C(=O)N1CCN(c2ccc(Cl)c(Cl)c2)CC1,-1,-22,1,5,1,2
CC1(c2ccc3ccccc3c2)NC(=O)N(CC(=O)NCC(C)(C)N2CCOCC2)C1=O (stereo not drawn),7,.,-2,-8,17*,0
Cc1ccc(C2C(C#N)=C(N)Oc3cc(N)ccc32)cc1 (stereo not drawn),4,8,25,-6,-9,0
O=C(Nc1nc(-c2ccccn2)cs1)c1ccc(Br)s1,2,-4,16,-6,26*,1
COc1ccc(NC(=O)C2(C)Cc3c(-c4ccc(N(C)C)cc4)ccnc3O2)cc1 (stereo not drawn),-6,.,-6,.,.,0
Nc1ccc(Nc2ccncc2)cc1,-4,.,-5,.,.,0
CN1C(C(=O)NCc2ccco2)CC2Cn3c(nc4cc5ccccc5cc43)C21 (stereo not drawn),-3,18,3,-5,10*,0
O=C(NCc1ccco1)c1ccccc1NS(=O)(=O)c1ccc(Cl)s1,3,-10,5,1,-3,0
COc1ccc(/C=N/NC(=O)c2ccc(NC(=O)c3ccccc3Br)cc2)cc1,1,12,2,-11,27*,0
CCOc1ccc(NC(=O)c2nnn(CC(=O)Nc3ccccc3OCC)c2N)cc1,11,-24,11,10,-2,0
Cc1cc(NC(=O)COC(=O)C2CC(=O)N(c3ccc(C)c(Cl)c3)C2)no1 (stereo not drawn),0,4,-1,-12,21*,0
O=C(OCC(=O)C12CC3CC(CC(C3)C1)C2)c1ccc(O)cc1O,-2,.,-1,1,29*,0
COc1ccccc1Cn1nnc2c(=O)[nH]c(C3CCN(C(=O)c4ccccc4Cl)CC3)nc21,48*,0,36,-2,0,0
COc1ccccc1-c1cn[nH]c1-c1ccc(OCc2ccccc2)cc1O,-3,-4,-2,-20,7,0
C=CCn1c(C)cc(C(=O)COC(=O)CNC(=O)c2ccccc2)c1C,-4,.,2,-8,13*,0
O=c1c(Cl)c2oc3ccccc3nc-2c2ccccc12,.,6,.,2,9,6.1*
COc1ccc2c(c1)NC(=O)[C@@]2(CCN1C(=O)c2ccccc2C1=O)c1[nH]c2ccccc2c1CCN1C(=O)c2ccccc2C1=O,-3,.,-7,.,.,.
CC(C)N1CCCCC(NC(=O)c2ccc(Cl)cc2Cl)C1=O (stereo not drawn),-2,.,3,.,.,.
Cc1ccccc1Cn1cc(CN2[C@H](CC(C)C)COc3cc(Br)ccc3S2(=O)=O)nn1,4,.,-2,.,.,.
Cc1ccc(C(=O)Nc2nc3c(s2)CCCC3)o1,-2,1,0,-1,0,0
